From ChEMBL document CHEMBL1144889 (J Med Chem, 2003)

Tests used:
Glucocorticoid receptor [1] = biological target: T1, Glucocorticoid receptor (Homo sapiens, UniProt P04150); assay: Transcriptional activation in CV-1 cells expressing human glucocorticoid receptor; type: functional, cell-based
T1 sequence (P04150 whole entry): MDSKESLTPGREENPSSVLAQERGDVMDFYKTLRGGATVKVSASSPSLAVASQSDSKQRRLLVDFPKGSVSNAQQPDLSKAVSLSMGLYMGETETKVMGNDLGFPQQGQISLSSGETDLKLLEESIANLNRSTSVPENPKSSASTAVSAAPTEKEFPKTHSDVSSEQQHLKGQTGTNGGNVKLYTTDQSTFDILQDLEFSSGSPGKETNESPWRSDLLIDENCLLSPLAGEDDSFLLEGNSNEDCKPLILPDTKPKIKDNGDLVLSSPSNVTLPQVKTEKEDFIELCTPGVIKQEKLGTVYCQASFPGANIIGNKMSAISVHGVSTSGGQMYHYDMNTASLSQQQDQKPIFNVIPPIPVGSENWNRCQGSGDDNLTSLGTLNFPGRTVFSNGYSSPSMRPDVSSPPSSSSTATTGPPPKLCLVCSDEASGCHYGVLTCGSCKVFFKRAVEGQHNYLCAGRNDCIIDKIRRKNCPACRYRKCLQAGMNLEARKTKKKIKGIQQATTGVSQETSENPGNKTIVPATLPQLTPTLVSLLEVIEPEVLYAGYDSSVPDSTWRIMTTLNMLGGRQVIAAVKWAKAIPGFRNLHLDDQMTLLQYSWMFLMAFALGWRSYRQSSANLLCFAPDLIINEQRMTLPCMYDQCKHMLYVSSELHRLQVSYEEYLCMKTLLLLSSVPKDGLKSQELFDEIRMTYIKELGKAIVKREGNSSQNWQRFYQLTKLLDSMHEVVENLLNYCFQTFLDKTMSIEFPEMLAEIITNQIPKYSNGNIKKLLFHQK
Summary of the method: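 Cotransfection of an hGR receptor plasmid with a luciferase reporter driven by the MMTV promoter (four GREs) in CV-1 cells. Seven-point half-log concentration-response curves. EC50 taken as half-maximal response. Efficacy expressed as % of the dexamethasone maximum. Mean of two experiments in triplicate, single triplicate run, or ≥3 experiments in triplicate.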

Androgen receptor = biological target: T2, Androgen receptor (Homo sapiens, UniProt P10275); assay: Binding affinity towards testosterone receptor
T2 sequence (P10275 whole entry): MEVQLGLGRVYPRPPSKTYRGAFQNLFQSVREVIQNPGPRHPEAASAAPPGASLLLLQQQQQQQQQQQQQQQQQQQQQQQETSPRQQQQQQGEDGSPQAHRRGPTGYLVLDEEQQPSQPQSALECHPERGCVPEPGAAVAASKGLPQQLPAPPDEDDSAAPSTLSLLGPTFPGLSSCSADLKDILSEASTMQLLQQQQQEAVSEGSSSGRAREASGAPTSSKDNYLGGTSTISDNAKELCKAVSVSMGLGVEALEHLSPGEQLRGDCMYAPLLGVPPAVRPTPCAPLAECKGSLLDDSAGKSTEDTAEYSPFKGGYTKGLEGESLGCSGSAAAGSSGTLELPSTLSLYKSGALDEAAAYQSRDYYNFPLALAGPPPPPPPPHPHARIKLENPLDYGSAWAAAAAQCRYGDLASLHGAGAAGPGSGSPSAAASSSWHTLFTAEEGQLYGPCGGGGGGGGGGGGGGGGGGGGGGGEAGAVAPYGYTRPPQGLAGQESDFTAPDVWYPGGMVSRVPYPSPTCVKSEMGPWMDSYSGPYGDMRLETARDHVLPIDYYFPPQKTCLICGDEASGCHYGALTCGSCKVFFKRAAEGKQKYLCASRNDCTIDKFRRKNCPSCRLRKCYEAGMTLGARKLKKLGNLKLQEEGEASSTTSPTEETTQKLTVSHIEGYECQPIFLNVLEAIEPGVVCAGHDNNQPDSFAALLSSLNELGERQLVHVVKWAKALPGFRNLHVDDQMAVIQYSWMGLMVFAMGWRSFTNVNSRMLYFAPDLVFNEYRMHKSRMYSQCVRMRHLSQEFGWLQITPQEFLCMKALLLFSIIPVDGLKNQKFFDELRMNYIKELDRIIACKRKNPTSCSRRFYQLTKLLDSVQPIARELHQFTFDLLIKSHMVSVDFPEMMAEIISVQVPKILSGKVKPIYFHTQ

Progesterone receptor = biological target: T3, Progesterone receptor (Homo sapiens, UniProt P06401); assay: Displacement of [3H]progesterone from human Progesterone receptor A
T3 sequence (P06401 whole entry): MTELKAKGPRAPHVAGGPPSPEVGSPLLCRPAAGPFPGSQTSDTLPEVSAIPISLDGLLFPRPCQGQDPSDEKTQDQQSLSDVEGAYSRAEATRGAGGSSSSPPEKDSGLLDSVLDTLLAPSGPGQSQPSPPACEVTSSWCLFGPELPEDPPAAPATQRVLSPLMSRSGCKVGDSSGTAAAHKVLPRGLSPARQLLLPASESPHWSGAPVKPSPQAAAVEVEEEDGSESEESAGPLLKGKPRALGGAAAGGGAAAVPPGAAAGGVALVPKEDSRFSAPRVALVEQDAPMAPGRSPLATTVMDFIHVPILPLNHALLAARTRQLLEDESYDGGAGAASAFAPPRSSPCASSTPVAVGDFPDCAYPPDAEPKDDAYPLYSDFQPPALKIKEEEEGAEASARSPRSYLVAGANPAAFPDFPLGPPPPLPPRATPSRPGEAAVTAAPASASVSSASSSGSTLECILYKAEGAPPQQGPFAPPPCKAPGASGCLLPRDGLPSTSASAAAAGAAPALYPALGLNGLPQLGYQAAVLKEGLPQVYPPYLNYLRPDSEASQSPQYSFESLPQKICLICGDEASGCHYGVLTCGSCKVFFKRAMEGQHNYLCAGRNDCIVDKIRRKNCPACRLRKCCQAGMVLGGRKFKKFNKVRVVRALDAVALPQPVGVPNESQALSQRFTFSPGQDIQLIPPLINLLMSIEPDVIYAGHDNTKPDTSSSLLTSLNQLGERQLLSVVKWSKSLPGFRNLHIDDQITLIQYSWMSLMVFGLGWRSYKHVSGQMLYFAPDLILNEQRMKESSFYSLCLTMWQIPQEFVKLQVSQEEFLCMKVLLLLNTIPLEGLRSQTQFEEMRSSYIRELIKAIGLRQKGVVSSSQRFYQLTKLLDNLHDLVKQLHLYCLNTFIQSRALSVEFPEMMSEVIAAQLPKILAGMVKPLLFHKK

Glucocorticoid receptor [2] = biological target: T1, Glucocorticoid receptor; assay: Transcriptional repression in HepG2 cells expressing human glucocorticoid receptor; type: functional, cell-based
[3] = biological target: T4, Glucocorticoid receptor (Homo sapiens) (UniProt P04150); assay: Transcriptional activation in CV-1 cells expressing human glucocorticoid receptor compared to Dexamethasone; type: functional, cell-based
T4 sequence (whole entry): T1 sequence (P04150 whole entry)
Summary of the method: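 GRE activation co-transfection in CV-1 cells: hGR receptor plasmid plus a luciferase reporter driven by part of the MMTV promoter (four GRE sites, no known AP-1 or NFκB affinity). Full seven-point, half-log concentration-response curves run in triplicate. EC50 is the concentration at half-maximal response; efficacy is given as % of the dexamethasone maximal response.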

[4] = Binding affinity towards estradiol receptor (Estrogen receptor); parameters: species or system Homo sapiens
Summary of the method: (§1)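 Competition radioligand binding; tracers [3H]aldosterone (MR) and [3H]estradiol (ER). Bound ligand collected on hydroxyapatite, washed with ice-cold buffer, counted by scintillation. IC50 obtained from Hill analysis of binding curves, Ki from Cheng-Prusoff. Mean of two experiments in triplicate, single triplicate run, or ≥3 experiments in triplicate.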

Glucocorticoid receptor [5] = biological target: T1, Glucocorticoid receptor; assay: Binding affinity towards human glucocorticoid receptor (GR) was determined using [3H]dexamethasone as radioligand in […] cells; type: cell-based
[6] = Binding affinity towards aldosterone receptor (Mineralocorticoid receptor); parameters: species or system Homo sapiens; summary of the method: as §1

Compound	EC50 (Glucocorticoid receptor [1]) [nM]	Ki (Androgen receptor) [nM]	Ki (Progesterone receptor) [nM]	EC50 (Glucocorticoid receptor [2]) [nM]	Efficacy [3] [%]	Ki [4] [nM]	Ki (Glucocorticoid receptor [5]) [nM]	Ki [6] [nM]
C#Cc1cccc2c1-c1ccc3c(c1C(CC=C)O2)C(C)=CC(C)(C)N3 (configuration not stated)	130	650	2400	59	92	> 1000	6.9	350
C=CCC1Oc2ccc(Cl)c(OC)c2-c2ccc3c(c21)C(C)=CC(C)(C)N3 (configuration not stated)			29	94			5.42	
C=CCC1Oc2c(C)ccc(OC)c2-c2ccc3c(c21)C(C)=CC(C)(C)N3 (configuration not stated)			> 5000	81				
C=CCOc1ccc2c(c1OC)-c1ccc3c(c1C(CC=C)O2)C(C)=CC(C)(C)N3 (configuration not stated)				140				
C=CCC1Oc2cccc(Cl)c2-c2ccc3c(c21)C(C)=CC(C)(C)N3 (configuration not stated)				45				
C=CCC1Oc2c(Br)ccc(OC)c2-c2ccc3c(c21)C(C)=CC(C)(C)N3 (configuration not stated)			> 5000	59				
C=CCC1Oc2ccc(OC)c(OC)c2-c2ccc3c(c21)C(C)=CC(C)(C)N3 (configuration not stated)				120				
C=CCC1Oc2c(C=C)ccc(OC)c2-c2ccc3c(c21)C(C)=CC(C)(C)N3 (configuration not stated)			450	156			34	
C=CCC1Oc2cccc(C#N)c2-c2ccc3c(c21)C(C)=CC(C)(C)N3 (configuration not stated)	195	> 5000		60	87	> 1000		> 5000
C#CCOc1cccc2c1-c1ccc3c(c1C(CC=C)O2)C(C)=CC(C)(C)N3 (configuration not stated)	> 300			270	9		4.2	
C=CCC1Oc2ccc(C(=O)OC)c(OC)c2-c2ccc3c(c21)C(C)=CC(C)(C)N3 (configuration not stated)				100				
C=CCC1Oc2ccc(CO)c(OC)c2-c2ccc3c(c21)C(C)=CC(C)(C)N3 (configuration not stated)			100	53			6.6	
C[C@]12C=CC(=O)C=C1CCC1[C@@H]2[C@@H](O)C[C@@]2(C)[C@H]1CC[C@]2(O)C(=O)CO (single isomer, unassigned) [PREDNISOLONE]						> 1000		37
C=CCC1Oc2c(Br)cc(O)c(Cl)c2-c2ccc3c(c21)C(C)=CC(C)(C)N3 (configuration not stated)			22					
C=CCC1Oc2cccc(SC)c2-c2ccc3c(c21)C(C)=CC(C)(C)N3 (configuration not stated)	123	2460		18	60	> 1000		93.8
C=CCC1Oc2ccc(OCC#N)c(OC)c2-c2ccc3c(c21)C(C)=CC(C)(C)N3 (configuration not stated)			3080	130			51	
C=CCC1Oc2cccc(CO)c2-c2ccc3c(c21)C(C)=CC(C)(C)N3 (configuration not stated)	61	1320		19	69	> 1000	2.3	292
C=CCC1Oc2cccc(O)c2-c2ccc3c(c21)C(C)=CC(C)(C)N3 (configuration not stated)	550	2060		250	29	> 1000	27.6	1370
C=CCC1Oc2cccc(NC)c2-c2ccc3c(c21)C(C)=CC(C)(C)N3 (configuration not stated)	32	2590	2920	19	60	> 1000	7	251
C=CCC1Oc2ccccc2-c2ccc3c(c21)C(C)=CC(C)(C)N3 (configuration not stated)	> 300	> 5000		350	2	> 1000	33.8	> 5000
C=CCC1Oc2cccc(C=C)c2-c2ccc3c(c21)C(C)=CC(C)(C)N3 (configuration not stated)	17	239	435	12	50	> 1000	4.4	57
C#CCOc1ccc2c(c1OC)-c1ccc3c(c1C(CC=C)O2)C(C)=CC(C)(C)N3 (configuration not stated)				160				
C=CCC1Oc2ccc(Br)c(OC)c2-c2ccc3c(c21)C(C)=CC(C)(C)N3 (configuration not stated)			34	82				
